The source made the active and inactive calls. The rule behind the calls is not given here.
Assays:
Interstitial collagenase [1] = molecular target: T1, Interstitial collagenase (Homo sapiens, UniProt P03956); assay: Inhibition of MMP1 at 10 uM
How it was run: (§1)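 Cell-free assay on isolated enzyme (MMP-1, MMP-9, MMP-13 or TACE). Percent inhibition was read at a single 10 μM inhibitor concentration, with samples run in triplicate and the mean reported. Full dose-response curves were generated only where inhibition at 10 μM reached 60%.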

THP-1 = assay: Inhibition of LPS-stimulated TNFalpha production in human THP1 cells at 3 uM by ELISA; type: functional
Collagenase 3 [2] = molecular target: T2, Collagenase 3 (Homo sapiens, UniProt P45452); assay: Inhibition of MMP13 at 10 uM; how it was run: as §1
[3] = molecular target: T3, Matrix metalloproteinase-9 (Homo sapiens, UniProt P14780); assay: Inhibition of MMP9 at 10 uM; how it was run: as §1
Interstitial collagenase [4] = molecular target: T1, Interstitial collagenase
[5] = molecular target: T3, Matrix metalloproteinase-9
[6] = molecular target: T4, Disintegrin and metalloproteinase domain-containing protein 17 (Homo sapiens, UniProt P78536); assay: Inhibition of TACE at 10 uM; how it was run: as §1
Collagenase 3 [7] = molecular target: T2, Collagenase 3
[8] = molecular target: T4, Disintegrin and metalloproteinase domain-containing protein 17
Mus musculus [9] = assay: Inhibition of LPS-stimulated TNFalpha production in mouse model at 10 mg/kg, po; type: functional, organism-based; design: dose 10 mg/kg
How it was run: (§2)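 Mice received the compound orally. LPS was injected 30 min after dosing. Blood was drawn 1 h after LPS, and serum TNF-α was measured by ELISA. Results are expressed as % inhibition of LPS-induced TNF-α.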

Mus musculus [10] = assay: Inhibition of LPS-stimulated TNFalpha production in mouse model at 100 mg/kg, po at 1 hrs; type: functional; how it was run: as §2
Mus musculus [11] = assay: Inhibition of LPS-stimulated TNFalpha production in mouse model at 100 mg/kg, po at 12 hrs; type: functional
Mus musculus [12] = assay: Inhibition of LPS-stimulated TNFalpha production in mouse model at 10 mg/kg, po at 1 hrs; type: functional; how it was run: as §2
Mus musculus [13] = assay: Inhibition of LPS-stimulated TNFalpha production in mouse model at 10 mg/kg, po at 12 hrs; type: functional, organism-based; design: dose 10 mg/kg

T1 sequence (P03956 whole entry): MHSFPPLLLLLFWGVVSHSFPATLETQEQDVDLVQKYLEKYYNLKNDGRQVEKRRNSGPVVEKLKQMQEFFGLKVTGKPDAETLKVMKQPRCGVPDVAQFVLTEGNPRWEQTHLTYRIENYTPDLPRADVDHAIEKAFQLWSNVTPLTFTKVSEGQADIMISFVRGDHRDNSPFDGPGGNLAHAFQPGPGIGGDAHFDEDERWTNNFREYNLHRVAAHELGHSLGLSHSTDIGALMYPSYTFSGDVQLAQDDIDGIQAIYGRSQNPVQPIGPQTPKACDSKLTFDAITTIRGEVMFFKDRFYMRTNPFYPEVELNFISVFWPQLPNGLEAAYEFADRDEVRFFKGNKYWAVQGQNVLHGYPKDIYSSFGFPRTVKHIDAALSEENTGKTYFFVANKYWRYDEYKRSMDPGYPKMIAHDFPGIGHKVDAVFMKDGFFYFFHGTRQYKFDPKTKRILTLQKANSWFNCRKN
T4 sequence (P78536 whole entry, the tested form may be a part): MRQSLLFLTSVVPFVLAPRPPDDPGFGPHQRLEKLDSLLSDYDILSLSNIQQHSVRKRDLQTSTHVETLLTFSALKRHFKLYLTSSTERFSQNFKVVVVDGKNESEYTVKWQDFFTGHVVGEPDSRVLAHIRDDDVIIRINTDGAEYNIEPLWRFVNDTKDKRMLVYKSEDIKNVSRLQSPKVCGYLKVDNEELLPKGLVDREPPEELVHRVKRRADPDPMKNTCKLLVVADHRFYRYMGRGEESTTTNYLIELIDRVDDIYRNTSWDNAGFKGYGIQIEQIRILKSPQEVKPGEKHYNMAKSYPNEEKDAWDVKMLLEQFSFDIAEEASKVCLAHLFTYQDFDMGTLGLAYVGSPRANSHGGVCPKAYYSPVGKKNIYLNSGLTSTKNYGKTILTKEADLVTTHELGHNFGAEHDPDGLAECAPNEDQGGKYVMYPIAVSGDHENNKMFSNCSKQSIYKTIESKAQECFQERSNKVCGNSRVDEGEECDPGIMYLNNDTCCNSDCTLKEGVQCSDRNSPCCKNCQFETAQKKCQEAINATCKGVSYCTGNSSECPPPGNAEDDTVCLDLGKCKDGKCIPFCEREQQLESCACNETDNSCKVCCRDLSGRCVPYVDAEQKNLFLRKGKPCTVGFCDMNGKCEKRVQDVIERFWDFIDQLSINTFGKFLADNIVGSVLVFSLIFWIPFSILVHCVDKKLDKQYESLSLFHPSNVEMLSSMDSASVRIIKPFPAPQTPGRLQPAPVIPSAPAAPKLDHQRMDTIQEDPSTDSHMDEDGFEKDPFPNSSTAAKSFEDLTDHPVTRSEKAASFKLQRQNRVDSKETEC
T3 sequence (P14780 whole entry): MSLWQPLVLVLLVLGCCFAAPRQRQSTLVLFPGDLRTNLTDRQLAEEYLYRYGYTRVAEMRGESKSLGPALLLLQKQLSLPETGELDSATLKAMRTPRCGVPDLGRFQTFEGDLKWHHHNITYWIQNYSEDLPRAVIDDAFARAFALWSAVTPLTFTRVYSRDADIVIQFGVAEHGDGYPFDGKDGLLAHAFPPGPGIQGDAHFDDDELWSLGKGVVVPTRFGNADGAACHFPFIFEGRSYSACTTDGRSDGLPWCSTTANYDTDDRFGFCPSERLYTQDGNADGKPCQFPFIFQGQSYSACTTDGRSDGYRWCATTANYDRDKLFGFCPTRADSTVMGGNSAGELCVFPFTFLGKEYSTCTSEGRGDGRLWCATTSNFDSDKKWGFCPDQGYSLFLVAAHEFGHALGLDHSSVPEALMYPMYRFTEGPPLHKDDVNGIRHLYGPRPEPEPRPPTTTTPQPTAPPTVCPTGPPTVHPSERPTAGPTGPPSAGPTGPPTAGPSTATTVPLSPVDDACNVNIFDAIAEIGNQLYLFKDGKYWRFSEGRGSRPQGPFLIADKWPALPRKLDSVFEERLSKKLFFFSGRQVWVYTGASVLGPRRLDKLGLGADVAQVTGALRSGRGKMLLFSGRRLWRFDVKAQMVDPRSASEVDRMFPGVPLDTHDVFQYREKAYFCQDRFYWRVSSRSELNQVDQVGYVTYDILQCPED

Row | SMILES | inhibition at 3 µM (THP-1) | IC50 (Interstitial collagenase [4]) | IC50 [5] | IC50 (Collagenase 3 [7]) | IC50 [8] | also measured
1 | O=C(NO)C1(S(=O)(=O)c2ccc(OCC#CCN3CCOCC3)cc2)CCN(Cc2ccc(Br)cc2)CC1 | 0% |  |  |  |  | inhibition (Interstitial collagenase [1]): 16%; inhibition (Collagenase 3 [2]): 63%; inhibition [3]: 20%
2 | CC#CCOc1ccc(S(=O)(=O)C(C(=O)NO)C2CCCCC2)cc1 (configuration not stated) |  | > 10 µM | > 10000 nM |  |  | 
3 | CC#CCOc1ccc(SC2(C(=O)OCC)CCN(C(=O)OC(C)(C)C)CC2)cc1 | 0% |  |  |  |  | inhibition (Interstitial collagenase [1]): 26%; inhibition [6]: 67%; inhibition (Collagenase 3 [2]): 32%; inhibition [3]: 21%
4 | CC#CCOc1ccc(S(=O)(=O)C(C(=O)NO)C2CCNCC2)cc1 (configuration not stated) |  | > 10 µM | > 10000 nM | > 10000 nM |  | 
5 | CC#CCOc1ccc(S(=O)(=O)C(C(=O)NO)C2CCN(C(C)=O)CC2)cc1 (configuration not stated) | 31% | > 10 µM | > 10000 nM | > 10000 nM | 119 nM | 
6 | CCCCOc1ccc(S(=O)(=O)C2(C(=O)NO)CCN(Cc3ccc(Br)cc3)CC2)cc1 | 6% | 3.96 µM | 10 nM | 5 nM | 72 nM | 
7 | CC#CCOc1ccc(S(=O)(=O)C2(C(=O)NO)CCN(Cc3ccccc3)CC2)cc1 |  | 2.64 µM |  |  |  | 
8 | CC#CCOc1ccc(SC(C(=O)NO)C2CCCCC2)cc1 (configuration not stated) | 5% | > 10 µM | 3000 nM | 2000 nM |  | 
9 | CCCCCCC(Sc1ccc(OC)cc1)C(=O)NO (configuration not stated) |  |  |  |  |  | inhibition (Interstitial collagenase [1]): 9%; inhibition (Collagenase 3 [2]): 55%; inhibition [3]: 67%
10 | C#CCOc1ccc(S(=O)(=O)C2(C(=O)NO)CCN(Cc3ccc(Br)cc3)CC2)cc1 | 7% |  | 6 nM | 3 nM |  | 
11 | CCCCCC[C@@H](C(=O)NO)[S@@+]([O-])c1ccc(OC)cc1 (relative stereo) |  | 1.51 µM | 148 nM | 18 nM | 375 nM | 
12 | CC#CCOc1ccc(S(=O)(=O)C(C(=O)NO)C2CCN(C(=O)C3CC3)CC2)cc1 (configuration not stated) | 71% | > 10 µM | > 10000 nM | > 10000 nM | 54 nM | 
13 | CC#CCOc1ccc(SC(CCCCCC)C(=O)NO)cc1 (configuration not stated) | 5% | > 10 µM |  |  |  | 
14 | CCCCCC#CCOc1ccc(S(=O)(=O)C2(C(=O)NO)CCN(Cc3ccc(Br)cc3)CC2)cc1 | 0% |  |  |  |  | inhibition (Interstitial collagenase [1]): 33%; inhibition (Collagenase 3 [2]): 60%; inhibition [3]: 59%
15 | CC#CCOc1ccc(S(=O)(=O)C2(C(=O)NO)CCN(Cc3ccc(Cl)cc3)CC2)cc1 | 66% |  |  |  |  | inhibition (Interstitial collagenase [1]): 52%; inhibition (Collagenase 3 [2]): 56%; Activity (Mus musculus [9]): inactive; inhibition in vivo at 100 mg/kg (Mus musculus [10]): 61%; inhibition [3]: 52%; inhibition in vivo at 100 mg/kg (Mus musculus [11]): 23%
16 | CC#CCOc1ccc(S(=O)(=O)N2CCSC(C)(C)[C@@H]2C(=O)NO)cc1 |  |  |  |  |  | inhibition in vivo at 10 mg/kg (Mus musculus [12]): 80%; Activity (Mus musculus [13]): inactive
17 | CC#CCOc1ccc([S@@](=O)[C@H](C(=O)NO)c2ccccc2)cc1 | 4% | > 10 µM | > 10000 nM | > 10000 nM | 74 nM | 
18 | CC#CCOc1ccc(SC(C(=O)NO)C(C)C)cc1 (configuration not stated) | 13% | > 10 µM | > 10000 nM | > 10000 nM |  | 
19 | CC#CCOc1ccc(S(=O)(=O)C2(C(=O)NO)CCN(CC)CC2)cc1 | 35% |  |  |  | 80 nM | inhibition (Interstitial collagenase [1]): 44%; inhibition [3]: 31%
20 | CC#CCOc1ccc(S(=O)(=O)C(C(=O)NO)C2CCOCC2)cc1 (configuration not stated) |  | > 10 µM | > 10000 nM | > 10000 nM |  | 
21 | CC#CCOc1ccc(S(=O)(=O)C(CCCCCC)C(=O)NO)cc1 (configuration not stated) | 6% | > 10 µM | 2500 nM | 500 nM | 75 nM | 

Row | SMILES | inhibition at 3 µM (THP-1) | IC50 (Interstitial collagenase [4]) | IC50 [5] | IC50 (Collagenase 3 [7]) | IC50 [8] | also measured
22 | CC#CCOc1ccc([S+]([O-])C(C(=O)NO)c2ccc(OC)cc2)cc1 (single isomer, unassigned) |  | > 10 µM | > 10000 nM | > 10000 nM | 17 nM | 
23 | CC#CCOc1ccc([S@@+]([O-])[C@@H](CCCCCC)C(=O)NO)cc1 | 67% | 3 µM | 1500 nM | 900 nM | 4 nM | 
24 | CCC#CCOc1ccc(S(=O)(=O)C2(C(=O)NO)CCN(Cc3ccc(Br)cc3)CC2)cc1 | 0% |  |  |  |  | inhibition (Interstitial collagenase [1]): 51%; inhibition (Collagenase 3 [2]): 40%; inhibition [3]: 41%
25 | CC#CCOc1ccc(S(=O)(=O)C(C(=O)NO)c2ccccc2)cc1 (configuration not stated) | 68% | 4.57 µM | 124 nM | 68 nM | 94 nM | 
26 | CC#CCOc1ccc([S@@](=O)[C@H](C(=O)NO)c2ccc(OC)cc2)cc1 | 12% | > 10 µM | > 10000 nM | > 10000 nM | 48 nM | 
27 | COc1ccc(S(=O)(=O)C2(C(=O)NO)CCN(Cc3ccc(Br)cc3)CC2)cc1 | 0% |  |  |  |  | 
28 | CC#CCOc1ccc(S(=O)(=O)C(C(=O)NO)c2ccc(OC)cc2)cc1 (configuration not stated) |  | > 10 µM | > 10000 nM | 3690 nM | 201 nM | 
29 | CC#CCOc1ccc([S@+]([O-])[C@H](CCCCCC)C(=O)NO)cc1 | 35% | 3.2 µM | 1000 nM | 150 nM | 12 nM | 
30 | CC#CCOc1ccc(S(=O)(=O)C(C(=O)NO)C2CCN(C(=O)c3ccccc3)CC2)cc1 (configuration not stated) | 28% | > 10 µM | > 10000 nM | > 10000 nM | 233 nM | 
31 | CC#CCOc1ccc(SC2(C(=O)NO)CCN(C(=O)OC(C)(C)C)CC2)cc1 | 0% |  |  |  |  | inhibition (Interstitial collagenase [1]): 24%; inhibition [6]: 38%; inhibition [3]: 25%
32 | CC#CCOc1ccc(SC(C(=O)NO)c2ccccc2)cc1 (configuration not stated) | 14% | > 10 µM | > 10000 nM | > 10000 nM |  | 
33 | CC#CCOc1ccc(SC(C(=O)NO)c2ccc(OC)cc2)cc1 (configuration not stated) | 3% | > 10 µM | > 10000 nM | > 10000 nM |  | 
34 | CC#CCOc1ccc(S(=O)(=O)C(C(=O)NO)C2CCSCC2)cc1 (configuration not stated) | 15% | > 10 µM | > 10000 nM | > 10000 nM | 113 nM | 
35 | CC#CCOc1ccc(S(=O)(=O)C2(C(=O)NO)CCN(Cc3ccc(OC)cc3)CC2)cc1 |  |  |  |  |  | Activity (Mus musculus [9]): inactive; inhibition in vivo at 100 mg/kg (Mus musculus [10]): 91%; inhibition in vivo at 100 mg/kg (Mus musculus [11]): 24%
36 | CC#CCOc1ccc(S(=O)(=O)C(C(=O)NO)C(C)C)cc1 (configuration not stated) |  | 5.14 µM | 1260 nM | 107 nM |  | 
37 | CC#CCOc1ccc([S@@+]([O-])[C@H](C(=O)NO)C(C)C)cc1 |  | 6.48 µM | 399 nM |  |  | 
38 | CC#CCOc1ccc(S(=O)(=O)C(C(=O)NO)C2CC[S+]([O-])CC2)cc1 (configuration not stated) | 14% | > 10 µM | > 10000 nM | > 10000 nM | 39 nM | 
39 | CC#CCOc1ccc([S+]([O-])C(C(=O)NO)c2ccccc2)cc1 (single isomer, unassigned) | 74% | > 10 µM | > 10000 nM | > 10000 nM |  | 
40 | CC#CCOc1ccc(S(=O)(=O)C2(C(=O)NO)CCN(Cc3ccc(Br)cc3)CC2)cc1 |  | 3.37 µM |  |  |  | 
41 | C#CCOc1ccc(S(=O)(=O)C2(C(=O)NO)CCN(Cc3ccccc3)CC2)cc1 | 0% | 0.096 µM | 18 nM | 7 nM | 69 nM | 
42 | CCCCCC[C@@H](C(=O)NO)[S@+]([O-])c1ccc(OC)cc1 (relative stereo) |  | 1.15 µM | 186 nM | 72 nM | 30 nM | 

Reference: ChEMBL document CHEMBL1149252, “Synthesis and structure-activity relationships of 4-alkynyloxy phenyl sulfanyl, sulfinyl, and sulfonyl alkyl hydroxamates as tumor necrosis factor-alpha converting enzyme and matrix metalloproteinase inhibitors” (J Med Chem, 2004)
